Bioassay records from PubChem BioAssay.
14-3-3 Bad PPI: disrupts binding of bovine 14-3-3 zeta to phospho-Bad peptide | TR-FRET 14-3-3zeta/Dy647-pBad peptide displacement, 1 h | inhibition, % at 21.7 µM | 220,000 tested, 0.71% active;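 active means inhibition above about 70%, limit read from the data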;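 further: 0% = full 14-3-3 plus peptide FRET controls and 100% = background without 14-3-3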
NCF1 inh: inhibitors of human p47phox binding. P14598. p47phox/p22phox peptide binding, fluorescence polarization, 2 h. inhibition, % at 24.7 µM. 220,000 tested, 0.53% active;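 further: 0% = p47phox with labelled peptide and 100% = labelled peptide alone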
RBBP9 inhibitor: blocks human serine hydrolase RBBP9. O75884. 220,000 tested, 0.2% active. recombinant RBBP9, FP-Rh probe fluorescence polarization. inhibition, % at 7.94 µM;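 active means inhibition above the campaign mean of all tested compounds plus 3 SD, cut at about 14% in these data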;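 further: plate controls were DMSO wells with RBBP9 for no effect and wells lacking RBBP9 protein for full effect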
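system = RBBP9 protein | input = RBBP9 at 2.5 µM in dispensed solution, before mixing | measured by = fluorescence polarization (mP), excitation 525 nm, emission 598 nm | incubation = enzyme-compound preincubation 30 min, then probe labeling 45 min, 25 °C | buffer or medium = Tris-NaCl-Pluronic buffer, pH 8.0 | compound = single dose 7.94 µM | also added = FP-Rh probe, 375 nM dispensing solution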
eIF4E-4G inh: eIF4E/eIF4G interaction inhibition in translation initiation; inhibition, % at 21.7 µM; 220,000 tested, 0.37% active; P63073+Q04637; AID 782; TR-FRET eIF4E-eIF4GI(517-606) binding, 2 h;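 further: 0% = full FRET control wells and 100% = background wells lacking eIF4GI fragment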
Wee1 degr inh: human Wee1 degradation inhibition, primary screen; reporter increase, % at 5 µM; 220,000 tested, 1.2% active; P30291; AID 1321; HeLa Luc-Wee1K328M stability, luciferase luminescence; 100% = proteasome inhibitor MG132 effect;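 active means activation above the mean of all tested compounds plus 3 SD, set per screening run, cut at about 8.8% in these data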;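 further: cells exposed to compound for 20 h before luminescence read; 0% = DMSO alone and 100% = MG132 at 30 µM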
Target sequence (P30291 whole entry K328M): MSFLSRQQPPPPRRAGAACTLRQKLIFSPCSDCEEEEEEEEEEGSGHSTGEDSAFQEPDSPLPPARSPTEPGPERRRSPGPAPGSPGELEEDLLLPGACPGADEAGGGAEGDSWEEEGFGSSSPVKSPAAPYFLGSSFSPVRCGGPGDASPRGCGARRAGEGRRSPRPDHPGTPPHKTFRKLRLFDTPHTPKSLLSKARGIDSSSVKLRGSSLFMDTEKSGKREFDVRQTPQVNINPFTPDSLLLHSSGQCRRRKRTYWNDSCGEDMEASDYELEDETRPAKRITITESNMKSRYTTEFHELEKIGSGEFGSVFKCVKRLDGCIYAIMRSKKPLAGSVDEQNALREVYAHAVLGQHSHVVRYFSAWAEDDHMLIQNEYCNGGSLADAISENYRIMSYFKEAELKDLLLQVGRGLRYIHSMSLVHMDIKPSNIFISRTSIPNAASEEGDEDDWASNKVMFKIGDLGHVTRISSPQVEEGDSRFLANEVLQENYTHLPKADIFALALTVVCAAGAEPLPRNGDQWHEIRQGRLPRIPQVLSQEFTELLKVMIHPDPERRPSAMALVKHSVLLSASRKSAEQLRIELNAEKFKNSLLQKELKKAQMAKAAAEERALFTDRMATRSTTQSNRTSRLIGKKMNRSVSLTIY
Starred values were filed as active, the others as inactive; [ ] = remark or other dose. Shown are actives, neighbours in structure and some others; about 2.8% of the full set was active somewhere.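 How the source made its calls, unless noted: active means inhibition above about 30% (limit read from the data); inactive means the rest.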

What do the screens show for `COc1cc(-c2nnc(SCC3(c4ccc(Br)cc4)OCCO3)o2)cc(OC)c1OC`?
14-3-3 Bad PPI: -9; NCF1 inh: -3; RBBP9 inhibitor: -5; eIF4E-4G inh: 3; Wee1 degr inh: -2

How did CC(C)NC(=S)Nc1ccc(S(=O)(=O)Nc2ncccn2)cc1 do in these assays?
14-3-3 Bad PPI: -31; NCF1 inh: -9; RBBP9 inhibitor: -2; eIF4E-4G inh: 6; Wee1 degr inh: 2

Results for C=CCn1c(SCC(=O)NC2CCS(=O)(=O)C2)nc2scc(C3CC3)c2c1=O (stereo unspecified) ?
14-3-3 Bad PPI: -11; NCF1 inh: -13; RBBP9 inhibitor: -8; eIF4E-4G inh: -14; Wee1 degr inh: 9.7*

What do the screens show for `O=C(Nc1ccc(F)cc1)C1C(c2ccccc2)C1(Cl)Cl` (stereo unspecified)?
14-3-3 Bad PPI: 11; NCF1 inh: 11; RBBP9 inhibitor: 2; eIF4E-4G inh: 8; Wee1 degr inh: -1

How did Cc1ccc(-n2nc(-c3ccco3)cc2C(=O)O)c(C)c1 do in these assays?
14-3-3 Bad PPI: 65; NCF1 inh: -17; RBBP9 inhibitor: -8; eIF4E-4G inh: 40*; Wee1 degr inh: -2

Results for Cc1ccc(C(=O)Nc2nc(C)c(C(=O)Nc3ccc4c(c3)CCC4)s2)cc1 ?
14-3-3 Bad PPI: -2; NCF1 inh: -22; RBBP9 inhibitor: -29; eIF4E-4G inh: 5; Wee1 degr inh: 9.8*

What do the screens show for `CCOC(=O)N1CCN(C(=O)CSCc2ccccc2Cl)CC1`?
14-3-3 Bad PPI: -2; NCF1 inh: -1; RBBP9 inhibitor: -7; eIF4E-4G inh: 8; Wee1 degr inh: -2

What do the screens show for `Cc1cc(C)c2c(N)c(C(=O)c3ccc(Cl)cc3)sc2n1`?
14-3-3 Bad PPI: 15; NCF1 inh: 9; RBBP9 inhibitor: -1; eIF4E-4G inh: 3; Wee1 degr inh: 1

What do the screens show for `Nc1cc(N)nc(CS)n1`?
14-3-3 Bad PPI: -5; NCF1 inh: 6; RBBP9 inhibitor: -8; eIF4E-4G inh: 3; Wee1 degr inh: -2

What do the screens show for `CCCCNC(=O)Oc1c(Br)cc2sc(=O)oc2c1Br`?
14-3-3 Bad PPI: -4; NCF1 inh: 2; RBBP9 inhibitor: 21*; eIF4E-4G inh: 3; Wee1 degr inh: 1

Results for CC(=O)Nc1cc(C(=O)N2CCc3ccccc3C2)ccc1Sc1ccc(Cl)cc1 ?
14-3-3 Bad PPI: -14; NCF1 inh: -2; RBBP9 inhibitor: -7; eIF4E-4G inh: 4; Wee1 degr inh: 9.6*

How did CSc1ccccc1C(=O)NC1CCCCC1 do in these assays?
14-3-3 Bad PPI: -2; NCF1 inh: -4; RBBP9 inhibitor: 7; eIF4E-4G inh: 0; Wee1 degr inh: 1

What do the screens show for `CC(C)N1CCc2c(sc(NC(=O)CCc3ccccc3)c2C(N)=O)C1`?
14-3-3 Bad PPI: -7; NCF1 inh: -12; RBBP9 inhibitor: -2; eIF4E-4G inh: -2; Wee1 degr inh: 5

How did CCc1nn(C(C)C(=O)NCCc2ccc(OC)c(OC)c2)c(=O)c2cc3occc3n12 (stereo unspecified) do in these assays?
14-3-3 Bad PPI: 89*; NCF1 inh: -14; RBBP9 inhibitor: 2; eIF4E-4G inh: -1; Wee1 degr inh: 2

Results for O=C(NC1CCCCC1)C(c1ccc(F)cc1)N(CCc1ccccc1)C(=O)CN1C(=O)c2ccccc2S1(=O)=O (stereo unspecified) ?
14-3-3 Bad PPI: 6; NCF1 inh: 31*; RBBP9 inhibitor: -4; eIF4E-4G inh: -3; Wee1 degr inh: -1

Results for CC(C)Oc1ccc(-c2nn(-c3ccccc3)cc2/C=c2\sc3ncnn3c2=O)cc1 ?
14-3-3 Bad PPI: -6; NCF1 inh: -54; RBBP9 inhibitor: -1; eIF4E-4G inh: -15; Wee1 degr inh: 10*

How did COC(=O)c1ccc2c(=O)n(C3CCCCC3)c(SCC#N)nc2c1 do in these assays?
14-3-3 Bad PPI: 74*; NCF1 inh: -4; RBBP9 inhibitor: 2; eIF4E-4G inh: -27; Wee1 degr inh: -2

What do the screens show for `COc1cc(/C=C2\N=C(c3c(-c4ccccc4)noc3C)OC2=O)ccc1OC(C)=O`?
14-3-3 Bad PPI: -1; NCF1 inh: -4; RBBP9 inhibitor: -9; eIF4E-4G inh: 4; Wee1 degr inh: 1

How did Cc1ccc(-c2nnc(-n3ncc(C#N)c3N)c3ccccc23)cc1C do in these assays?
14-3-3 Bad PPI: 2; NCF1 inh: 42*; RBBP9 inhibitor: -5; eIF4E-4G inh: 2; Wee1 degr inh: 4
